Test [1] has as its target T1, Adrenergic receptor alpha-1 (Rattus norvegicus, UniProt P15823+P23944+P43140).
T1 sequence (P15823 whole entry): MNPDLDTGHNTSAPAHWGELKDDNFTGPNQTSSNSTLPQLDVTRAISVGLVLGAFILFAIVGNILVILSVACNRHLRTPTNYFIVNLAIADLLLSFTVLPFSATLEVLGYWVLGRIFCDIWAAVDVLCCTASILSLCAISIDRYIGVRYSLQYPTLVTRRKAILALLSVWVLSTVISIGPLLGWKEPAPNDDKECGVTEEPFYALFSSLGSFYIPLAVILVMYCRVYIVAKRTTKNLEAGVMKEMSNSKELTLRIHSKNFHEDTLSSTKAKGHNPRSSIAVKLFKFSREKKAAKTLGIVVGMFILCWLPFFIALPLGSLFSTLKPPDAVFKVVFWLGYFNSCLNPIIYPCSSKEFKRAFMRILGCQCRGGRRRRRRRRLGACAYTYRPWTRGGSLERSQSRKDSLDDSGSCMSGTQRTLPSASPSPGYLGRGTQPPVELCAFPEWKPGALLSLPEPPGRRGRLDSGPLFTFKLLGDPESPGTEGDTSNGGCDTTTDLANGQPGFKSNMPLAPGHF
T1 sequence (P23944 whole entry): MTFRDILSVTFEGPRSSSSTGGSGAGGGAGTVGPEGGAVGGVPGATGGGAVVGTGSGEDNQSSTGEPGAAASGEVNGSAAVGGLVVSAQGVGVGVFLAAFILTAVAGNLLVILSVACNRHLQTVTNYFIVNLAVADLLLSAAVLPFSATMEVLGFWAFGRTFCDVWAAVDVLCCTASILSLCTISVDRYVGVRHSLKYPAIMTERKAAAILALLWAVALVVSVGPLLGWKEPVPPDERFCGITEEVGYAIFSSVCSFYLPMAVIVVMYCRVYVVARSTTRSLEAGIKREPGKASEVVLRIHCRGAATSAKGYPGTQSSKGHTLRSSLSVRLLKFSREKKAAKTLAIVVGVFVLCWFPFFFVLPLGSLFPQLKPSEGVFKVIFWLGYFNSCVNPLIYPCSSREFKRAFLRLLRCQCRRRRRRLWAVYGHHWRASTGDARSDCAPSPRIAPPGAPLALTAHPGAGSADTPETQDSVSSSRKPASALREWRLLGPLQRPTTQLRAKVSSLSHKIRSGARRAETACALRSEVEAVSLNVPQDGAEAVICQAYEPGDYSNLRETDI
T1 sequence (P43140 whole entry): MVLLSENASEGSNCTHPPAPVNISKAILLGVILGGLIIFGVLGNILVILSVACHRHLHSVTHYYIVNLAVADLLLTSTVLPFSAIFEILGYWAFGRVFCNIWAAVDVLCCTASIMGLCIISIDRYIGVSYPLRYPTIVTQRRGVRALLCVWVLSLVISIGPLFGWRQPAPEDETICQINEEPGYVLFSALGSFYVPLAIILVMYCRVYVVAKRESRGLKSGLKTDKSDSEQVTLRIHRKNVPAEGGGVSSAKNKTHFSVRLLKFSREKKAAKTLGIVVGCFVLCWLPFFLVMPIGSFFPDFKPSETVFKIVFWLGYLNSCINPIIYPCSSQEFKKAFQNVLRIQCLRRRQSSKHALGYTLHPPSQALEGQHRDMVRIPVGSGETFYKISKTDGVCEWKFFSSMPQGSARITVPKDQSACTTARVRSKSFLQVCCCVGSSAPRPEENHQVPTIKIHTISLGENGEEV
Put plainly: In vitro binding affinity against alpha-1 adrenergic receptor of rat cerebral cortex using [3H]prazosin as radioligand. It counts as tissue-based. In short, it runs like this: (§1)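 Rat cerebral cortex homogenized in ice-cold 50 mM Tris-HCl/10 mM MgCl2 (pH 7.7), centrifuged at 30000g, washed twice. About 250 μg membrane protein incubated at 25 °C for 30 min with 0.2 nM [3H]prazosin plus several competitor concentrations. Compounds first screened at 10^-6 M; dose-response curves done where displacement reached ≥55%.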

The target in test [2] is T2, 5-hydroxytryptamine receptor 1A (Rattus norvegicus, UniProt P19327).
T2 sequence (P19327 whole entry): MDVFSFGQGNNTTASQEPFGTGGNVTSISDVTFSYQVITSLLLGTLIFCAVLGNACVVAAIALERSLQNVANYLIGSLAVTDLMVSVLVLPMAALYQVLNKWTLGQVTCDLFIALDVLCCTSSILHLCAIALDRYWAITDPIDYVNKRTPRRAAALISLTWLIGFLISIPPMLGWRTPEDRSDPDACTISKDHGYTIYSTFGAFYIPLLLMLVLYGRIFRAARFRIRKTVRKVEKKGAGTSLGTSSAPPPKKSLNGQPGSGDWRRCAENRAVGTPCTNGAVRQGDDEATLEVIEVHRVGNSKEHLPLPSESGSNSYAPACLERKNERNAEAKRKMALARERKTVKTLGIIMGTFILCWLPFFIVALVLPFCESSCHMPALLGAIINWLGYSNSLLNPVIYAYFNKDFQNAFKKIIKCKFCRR
Put plainly: In vitro binding affinity against 5-hydroxytryptamine 1A receptor of rat cerebral cortex using [3H]8-OH-DPAT as radioligand. In kind it is tissue-based. In short, it runs like this:
(§2)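 Rat cortex homogenized in ice-cold 50 mM Tris-HCl (pH 7.7), spun at 28000g, washed twice, preincubated 37 °C 10 min, resuspended in Tris/5 mM MgSO4/0.5 mM EDTA (pH 7.4). About 1 mg protein incubated 15 min at 37 °C with 0.6 nM [3H]-8-OH-DPAT and competitor, in buffer with 10 nM clonidine and 30 nM prazosin. Nonspecific binding: 10 μM 5-HT. Prescreen at 10^-6 M; curves run if displacement ≥55%.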

The target in test [3] is T1, Adrenergic receptor alpha-1. Put plainly: Tested in vitro for binding affinity by measuring its ability to inhibit [3H]prazosin binding at alpha-1 adrenergic receptor in rat cerebral cortex membranes. In kind it is cell membranes. In short, it runs like this:
as §1

Test [4] concerns the target T2, 5-hydroxytryptamine receptor 1A. Put plainly: Tested in vitro for binding affinity by measuring its ability to inhibit [3H]8-OH-DPAT binding at 5-hydroxytryptamine 1A receptor in rat cerebral cortex membranes. In kind it is cell membranes. In outline: as §2

In ChEMBL document CHEMBL1130040, “Synthesis and structure-activity relationships of a new model of arylpiperazines. 2. Three-dimensional quantitative structure-activity relationships of hydantoin-phenylpiperazine derivatives with affinity for 5-HT1A and alpha 1 receptors. A comparison of CoMFA models” (J Med Chem, 1997) one finds Ki data, which are given here for 22 compounds.

Some results are limits rather than exact numbers.

As for `O=C1C2CCCN2C(=O)N1CN1CCN(c2ccc([N+](=O)[O-])cc2)CC1` (stereo not drawn), the Ki came out at 260 µM in test [1] and 6.1 µM in test [2].
As for `O=C1C2CCCCN2C(=O)N1CCN1CCN(c2ccc([N+](=O)[O-])cc2)CC1` (stereo not drawn), the Ki was 199 µM in test [3] and 93.6 µM in test [4].
Consider `O=C1C2CCCCN2C(=O)N1CN1CCN(c2ccccc2)CC1` (stereo not drawn), for which the Ki in test [1] was 2.075 µM.
For the compound `COc1ccccc1N1CCN(CN2C(=O)C3CCCCN3C2=O)CC1` (stereo not drawn), the Ki in test [2] was 0.0311 µM.
`O=C1C2CCCN2C(=O)N1CCCN1CCN(c2ccc(F)cc2)CC1` (stereo not drawn) came in with a Ki in test [4] of 1.18 µM.
In test [3], `O=C1C2CCCN2C(=O)N1CCN1CCN(c2cccc(C(F)(F)F)c2)CC1` (stereo not drawn) returned a Ki of 3.935 µM.
`O=C1C2CCCN2C(=O)N1CCCCN1CCN(c2ccc([N+](=O)[O-])cc2)CC1` (stereo not drawn) came in with a Ki in test [4] of 23.9 µM.
The compound `O=C1C2CCCN2C(=O)N1CN1CCN(c2cccc(C(F)(F)F)c2)CC1` (stereo not drawn) registered a Ki in test [1] of 3.296 µM.
`O=C1C2CCCN2C(=O)N1CN1CCN(c2ccc(F)cc2)CC1` (stereo not drawn) came in with a Ki in test [1] of 1.193 µM.
For `CC(C)C(=O)Nc1cccc(N2CCN(CCCCN3C(=O)C4CCCN4C3=O)CC2)c1.Cl` (stereo not drawn), the Ki in test [3] was above 10 µM; in test [4] it was 0.102 µM.
For the compound `O=C1C2CCCN2C(=O)N1CN1CCN(c2ccccc2)CC1` (stereo not drawn), the Ki in test [1] is 2.588 µM.
With `Nc1ccc(N2CCN(CCCCN3C(=O)C4CCCN4C3=O)CC2)cc1` (stereo not drawn), the Ki in test [4] is above 10 µM.
In the case of `O=C1C2CCCN2C(=O)N1CCN1CCN(c2ccccc2)CC1` (stereo not drawn), the Ki in test [4] came out at 7.55 µM.
In test [1], `O=C1C2CCCCN2C(=O)N1CN1CCN(c2cccc(C(F)(F)F)c2)CC1` (stereo not drawn) came in with a Ki of 3.296 µM.
As for `O=C1C2CCCCN2C(=O)N1CCN1CCN(c2cccc(C(F)(F)F)c2)CC1` (stereo not drawn), in test [3], the Ki was determined as 4.325 µM.
Consider `O=C1C2CCCN2C(=O)N1CCN1CCN(c2ccc(F)cc2)CC1` (stereo not drawn), for which, in test [4], the inhibition constant Ki is 23.9 µM.
`O=C1C2CCCCN2C(=O)N1CCN1CCN(c2ccc(F)cc2)CC1` (stereo not drawn) gave an inhibition constant Ki in test [4] of 19.3 µM.
In the case of `O=C1C2CCCN2C(=O)N1CCCN1CCN(c2ccc([N+](=O)[O-])cc2)CC1` (stereo not drawn), the Ki in test [3] was found to be 7.533 µM.
Consider `O=C1C2CCCCN2C(=O)N1CN1CCN(c2ccc([N+](=O)[O-])cc2)CC1` (stereo not drawn), for which the inhibition constant Ki in test [1] was 260 µM; in test [2] it was 5.97 µM.
`O=C1C2CCCCN2C(=O)N1CCN1CCN(c2ccccc2)CC1` (stereo not drawn) had an inhibition constant Ki in test [4] of 1.35 µM.
In the case of `O=C1C2CCCCN2C(=O)N1CCCN1CCN(c2ccc([N+](=O)[O-])cc2)CC1` (stereo not drawn), the Ki in test [3] was 6.652 µM; in test [4], 30.6 µM.
Consider `O=C1C2CCCN2C(=O)N1CCN1CCN(c2ccc([N+](=O)[O-])cc2)CC1` (stereo not drawn), for which the Ki was 260 µM in test [3] and 501 µM in test [4].

A word on the Ki: it is a measure of affinity in units of concentration, obtained from inhibition or displacement. Read a high Ki as lower affinity.
